ChEMBL document CHEMBL1125115 (J Med Chem, 1990)
Square brackets hold non-standard residues; d marks the D form. Peptide text beside a SMILES is read from it. GABA = NCCCC(=O)O

Tests used:
Substance-K receptor = molecular target: T1, Substance-K receptor (Rattus norvegicus, UniProt P16610); experiment: Agonist activity was measured at neurokinin-2 receptor in the rat colon muscularis mucosae; assay type: functional, tissue-based, Muscularis mucosa
T1 sequence (P16610 whole entry): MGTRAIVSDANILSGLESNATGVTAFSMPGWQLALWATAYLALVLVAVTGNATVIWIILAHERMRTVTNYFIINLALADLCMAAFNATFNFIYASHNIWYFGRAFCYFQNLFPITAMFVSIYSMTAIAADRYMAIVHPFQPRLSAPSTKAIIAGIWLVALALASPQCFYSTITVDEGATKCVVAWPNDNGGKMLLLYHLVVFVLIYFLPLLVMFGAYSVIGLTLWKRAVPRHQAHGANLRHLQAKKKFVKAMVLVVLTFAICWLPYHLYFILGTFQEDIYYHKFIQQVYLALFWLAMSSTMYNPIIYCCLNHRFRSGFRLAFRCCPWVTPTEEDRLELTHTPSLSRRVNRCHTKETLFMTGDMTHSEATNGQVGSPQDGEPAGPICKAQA
Summary of the method: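 Rat colon muscularis mucosae strip (NK-2); isotonic contractions at 35 °C with atropine, mepyramine, methysergide and indomethacin (each 1 µM). Equipotent molar ratios converted to EC50 using mean EC50 of standard agonist.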

Substance-P receptor = Substance-P receptor (Cavia porcellus, UniProt P30547); experiment: Agonistic activity at neurokinin-1 (NK-1) receptor in guinea pig ileum longitudinal smooth muscle; assay type: functional, tissue-based
Chain of Substance-P receptor (P30547 whole entry): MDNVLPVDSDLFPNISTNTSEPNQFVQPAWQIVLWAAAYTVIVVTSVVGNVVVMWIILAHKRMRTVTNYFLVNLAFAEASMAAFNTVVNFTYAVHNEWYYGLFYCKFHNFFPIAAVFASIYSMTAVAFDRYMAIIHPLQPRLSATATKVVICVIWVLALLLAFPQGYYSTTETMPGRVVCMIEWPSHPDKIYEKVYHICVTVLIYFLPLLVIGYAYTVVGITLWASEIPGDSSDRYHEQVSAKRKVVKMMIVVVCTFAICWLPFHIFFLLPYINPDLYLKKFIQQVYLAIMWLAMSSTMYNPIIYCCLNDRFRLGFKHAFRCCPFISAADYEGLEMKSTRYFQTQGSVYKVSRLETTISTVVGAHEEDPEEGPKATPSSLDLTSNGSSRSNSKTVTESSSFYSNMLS
Summary of the method: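 Guinea pig ileum longitudinal smooth muscle-myenteric plexus strip (NK-1); isotonic contractions at 35 °C with atropine, mepyramine, methysergide and indomethacin (each 1 µM). Equipotent molar ratios converted to EC50 using mean EC50 of standard agonist.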

[1] = molecular target: Substance-P receptor (Cavia porcellus) (UniProt P30547); experiment: Antagonistic activity against the highly selective tachykinin receptor 1 in guinea pig ileum; assay type: functional, tissue-based
Chain of Substance-P receptor (Cavia porcellus) (P30547 whole entry): as above

[2] = molecular target: T2, Substance-K receptor (Rattus norvegicus) (UniProt P16610); experiment: Antagonistic activity at tachykinin receptor 2 in the rat colon muscularis mucosae; C= Partial agonist; assay type: functional; conditions: filed as partial agonist
T2 sequence (whole entry): T1 sequence (P16610 whole entry)
Summary of the method: (§1)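 Rat colon muscularis mucosae, isotonic contractions at 35 °C with atropine, mepyramine, methysergide, indomethacin (1 µM each). Dose ratio from rightward shift of agonist concentration-response curve with antagonist present; pKB = log[DR - 1] - log[B], B = molar antagonist concentration.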

[3] = molecular target: T2, Substance-K receptor (Rattus norvegicus); experiment: Antagonistic activity against the highly selective tachykinin receptor 2 in rat colon muscularis mucosae; assay type: functional; summary of the method: as §1

`CC(C)C[C@H](NC(=O)CNC(=O)[C@H](Cc1ccccc1)NC(=O)[C@H](Cc1ccccc1)NC(=O)CCCN)C(=O)N[C@@H](Cc1c[nH]c2ccccc12)C(N)=O` (H-[GABA]FFGLW-NH2) was tested, and the EC50 (Substance-K receptor) was over 16 µM and the EC50 (Substance-P receptor) was 4.38 µM.
For `CSCC[C@H](NC(=O)[C@H](CC(C)C)N1CCC2(CCCN2C(=O)[C@H](Cc2ccccc2)NC(=O)[C@H](Cc2ccccc2)NC(=O)CCCN)C1=O)C(N)=O` (stereo partly specified), the pKB [1] was 5.6 and the pKB [2] was “Partial agonist”.
`CC(C)C[C@@H](C(=O)NC(Cc1c[nH]c2ccccc12)C(N)=O)N1CCC2(CCCN2C(=O)[C@H](Cc2ccccc2)NC(=O)[C@H](Cc2ccccc2)NC(=O)CCCN)C1=O` (stereo partly specified) showed a pKB [1] of 6.62 and a pKB [3] of 5.27.
`CC(C)C[C@@H](C(=O)NC(CCc1ccccc1)C(N)=O)N1CCC2(CCCN2C(=O)[C@H](Cc2ccccc2)NC(=O)[C@H](Cc2ccccc2)NC(=O)CCCN)C1=O` (stereo partly specified) was tested, and the pKB [1] was 6.64 and the pKB [3] was 5.84.
`CC(C)C[C@@H](C(=O)N[C@H](CC1CCCCC1)C(N)=O)N1CCC2(CCCN2C(=O)[C@H](Cc2ccccc2)NC(=O)[C@H](Cc2ccccc2)NC(=O)CCCN)C1=O` (stereo partly specified) gave a pKB [1] of 6.43 and a pKB [3] of 5.86.
`CNC(=O)[C@H](CC(C)C)N1CCC2(CCCN2C(=O)[C@H](Cc2ccccc2)NC(=O)[C@H](Cc2ccccc2)NC(=O)CCCN)C1=O` (stereo partly specified) was tested, and the pKB [1] was under 4.5 and the pKB [3] was under 4.5.
With `CC(C)C[C@@H](C(=O)N[C@H](Cc1ccccc1)C(N)=O)N1CCC2(CCCN2C(=O)[C@H](Cc2ccccc2)NC(=O)[C@H](Cc2ccccc2)NC(=O)CCCN)C1=O` (stereo partly specified) the pKB [1] was 6.28 and the pKB [3] was 5.36.
With `CSCC[C@@H](NC(=O)[C@H](CC(C)C)N1CCC2(CCCN2C(=O)[C@H](Cc2ccccc2)NC(=O)[C@H](Cc2ccccc2)NC(=O)CCCN)C1=O)C(N)=O` (stereo partly specified) the pKB [1] was 5.66 and the pKB [3] was under 4.5.
